Data on 20 compounds can be found in ChEMBL document CHEMBL1146602, “4-Hydroxymethyl-3-aminoacridine derivatives as a new family of anticancer agents” (J Med Chem, 2003).

The nature of series [1]: Partition coefficient (logP). It is filed as physicochemical. Conditions: octanol/water.
In a further series the test system is HT-29. Briefly: In vitro cytotoxicity against HT-29 (human colon cancer) cell line. In kind it is functional, cell-based. Summed up: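 HT29 colon adenocarcinoma cells in DMEM with 10% FCS, seeded at 5×10^4 cells/well and grown 2 days, then exposed 24 h to compounds in DMSO (DMSO controls). Cells washed with PBS and regrown 3 days drug-free. Survival read by MTT (30 min, 100 µg/well), formazan dissolved in DMSO, A540, as % of controls. IC50 taken from regression curves.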

The test system of a further series is L1210. Briefly: In vitro cytotoxic against L1210 (murine leukemia) cell line. In kind it is functional, cell-based. The note with it: Mus musculus. The gist of the method: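 L1210 mouse leukaemia cells in DMEM with 10% FCS, seeded at 10⁵ cells/mL and grown 24 h (about 3×10^5 cells/mL). Compounds added in DMSO at increasing concentrations, in duplicate, against DMSO controls. Cells counted with a Coulter counter after a further 24 h at 37 °C, 5% CO2. IC50 (50% reduction in cell number versus controls) taken from regression curves.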

Another series concerns A549. Briefly: In vitro cytotoxicity against A549 (human lung carcinoma) cell line. In kind it is functional, cell-based. Summed up:
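Clonogenic test on A549 lung adenocarcinoma cells in F12-K with 10% FCS, plated at 200 cells/well. After 24 h, exposed 24 h to compounds at various concentrations, washed with PBS, then grown 14 days drug-free. Giemsa-stained colonies counted; survival as % of untreated controls.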

In series [1], `CS(=O)(=O)Nc1ccc2cc3ccc4c(c3nc2c1)COCN4` yielded a logP of 0.7. Moreover, the IC50 with HT-29 is 12000 nM; with L1210, 6200 nM; in the series on A549 it was 6000 nM.
On the same counts, the results for `CCOC(=O)Nc1ccc2cc3ccc4c(c3nc2c1)COC(=O)N4` are 2, 11000 nM, 2700 nM and 2200 nM.
On the same counts, the results for `CCOC(=O)N1COCc2c1ccc1cc3ccc4c(c3nc21)COCN4C(=O)OCC` are 2.5, 1000 nM, greater than 200000 nM and 3500 nM.
On the same counts, the results for `CN(c1ccc2cc3ccc4c(c3nc2c1)COCN4)S(C)(=O)=O` are 1.54, 2300 nM, 600 nM and 1300 nM.
In series [1], `CN(C)c1ccc2cc3ccccc3nc2c1CO` came in with a logP of 2.2. In addition, the IC50 in the series on HT-29 was 14000 nM; with L1210 it was 6000 nM; in the series on A549 it was 13000 nM.
On the same counts, the results for `CNc1ccc2cc3ccc4c(c3nc2c1CO)COCN4S(C)(=O)=O` are 1.2, 3700 nM, 1600 nM and 100 nM.
On the same counts, the results for `CCOC(=O)N1COCc2c1ccc1cc3ccc(NC)c(CO)c3nc21` are 1.75, 4200 nM, 1500 nM and 350 nM.
On the same counts, the results for `Nc1ccc2cc3ccccc3nc2c1CO` are 1.77, 25 nM, 20 nM and 5 nM.
As for `CNc1ccc2cc3ccccc3nc2c1CO`, the logP in series [1] is 2.1. The values for the IC50 with HT-29, with L1210 and in the series on A549 were 2500 nM, 1100 nM and 1400 nM, respectively.
On the same counts, the results for `CCOC(=O)Nc1ccc2cc3ccc(NC)c(CO)c3nc2c1` are 1.97, 350 nM, 90 nM and 30 nM.
On the same counts, the results for `CCOC(=O)Nc1ccc2cc3ccc4c(c3nc2c1)COCN4C(=O)OCC` are 3.12, greater than 100000 nM, 84000 nM and 19000 nM.
On the same counts, the results for `CN1COCc2c1ccc1cc3ccc4c(c3nc21)COC(=O)N4` are 1.7, 9000 nM, 1000 nM and 450 nM.
`CCOC(=O)Nc1ccc2cc3ccc4c(c3nc2c1)COCN4`: in series [1], the logP stood at 2.07. For the same compound, the IC50 was 1300 nM with HT-29, 80 nM in the series with L1210 and greater than 50 nM with A549.
On the same counts, the results for `CCOC(=O)Nc1ccc2cc3ccc(N)c(CO)c3nc2c1` are 1.55, 40 nM, 10 nM and 10 nM.
On the same counts, the results for `CNc1ccc2cc3ccc(NS(C)(=O)=O)cc3nc2c1CO` are 0.55, 29000 nM, 2800 nM and 4400 nM.
On the same counts, the results for `O=C1Nc2ccc3cc4ccccc4nc3c2CO1` are 1.64, 17000 nM, 2800 nM and 7000 nM.
On to `c1cc2cc3ccc4c(c3nc2c2c1NCOC2)COCN4`, for which, in series [1], the logP turned out to be 2.17. For the same compound, the concentration for half-maximal inhibition (IC50) came to 1500 nM with HT-29, 350 nM in the series with L1210 and 20 nM in the series with A549.
Regarding `CNc1ccc2cc3ccc(N(C)S(C)(=O)=O)cc3nc2c1CO`, the logP in series [1] stood at 1.56. Further, the IC50 with HT-29 amounted to 1200 nM; in the series on L1210, 200 nM; in the series on A549 it was 300 nM.
On the same counts, the results for `CNc1ccc2cc3ccc4c(c3nc2c1CO)COCN4` are 1.65, 2000 nM, 500 nM and 100 nM.
On the same counts, the results for `CN1COCc2c1ccc1cc3ccc(N)c(CO)c3nc21` are 1.64, 300 nM, 650 nM and 50 nM.

As a reminder, the logP is a log measure of how a compound divides between an organic and an aqueous phase. For orientation: IC50 means the midpoint of a concentration-inhibition curve. Lower therefore signals higher potency.
